Measurements taken from ChEMBL document CHEMBL1136788, “A novel antibacterial 8-chloroquinolone with a distorted orientation of the N1-(5-amino-2,4-difluorophenyl) group” (2003).
Converted amounts (≈) assume the structure as drawn.

Tests used:
Format in all cases: functional
[1] = In vitro antibacterial activity against Gram (-) bacteria
Outline: (§1)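 Value is the geometric mean of MICs over a panel: 14 Gram (–) or 13 Gram (+) strains. MICs came from NCCLS agar dilution in Mueller Hinton medium (10% horse blood added for S. pneumoniae), with twofold dilutions from 128 to 0.002 μg/mL. Inoculum was about 10^4 organisms, at 37 °C for 18 h; endpoint was no visible growth.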

Staphylococcus aureus = assay: Tested for in vitro antibacterial activity against methicillin resistant Staphylococcus aureus W9501
Outline: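 Agar dilution per NCCLS standard method in Mueller Hinton medium; two-fold serial dilutions of test compound from 128 to 0.002 μg/mL. Plates inoculated with about 10^4 organisms, incubated 37 °C for 18 h. MIC read as lowest concentration giving no visible growth on the plate.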

[2] = Tested for in vitro antibacterial activity against Gram (+) bacteria; outline: as §1
Escherichia coli = assay: Tested for in vitro antibacterial activity against Escherichia coli W9523
Outline: (§2)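 Agar dilution per NCCLS. Twofold serial dilutions (128–0.002 μg/mL) were made in Mueller Hinton medium. Plates were inoculated with about 10^4 organisms and incubated at 37 °C for 18 h. MIC was the lowest concentration giving no visible growth.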

Pseudomonas aeruginosa = assay: Tested for in vitro antibacterial activity against Pseudomonas aeruginosa W348; outline: as §2
Streptococcus pneumoniae = assay: Tested for in vitro antibacterial activity against Streptococcus pneumoniae W1466
Outline: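 Agar dilution per NCCLS in Mueller Hinton medium supplemented with 10% horse blood. Twofold dilutions spanned 128–0.002 μg/mL. Inoculum was about 10^4 organisms, incubated at 37 °C for 18 h. MIC was the lowest concentration with no visible growth.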

Structure (SMILES)	GM-MIC [1]	MIC (Staphylococcus aureus)	GM-MIC [2]	MIC (Escherichia coli)	MIC (Pseudomonas aeruginosa)	MIC (Streptococcus pneumoniae)
NC1CN(c2c(F)cc3c(=O)c(C(=O)O)cn(-c4ccc(F)cc4F)c3c2Cl)C1	0.06 µg/mL	8 µg/mL (≈ 18.9 µM)	0.13 µg/mL	32 µg/mL (≈ 75.5 µM)	16 µg/mL (≈ 37.8 µM)	0.03 µg/mL (≈ 0.0708 µM)
Nc1c(F)ccc(-n2cc(C(=O)O)c(=O)c3cc(F)c(N4CC[C@H](N)C4)nc32)c1F	0.32 µg/mL	–	1.61 µg/mL	–	–	–
Nc1cc(-n2cc(C(=O)O)c(=O)c3cc(F)c(N4CC[C@H](N)C4)nc32)ccc1F	0.14 µg/mL	–	0.45 µg/mL	–	–	–
CN(C)C1CN(c2c(F)cc3c(=O)c(C(=O)O)cn(-c4cc(N)c(F)cc4F)c3c2Cl)C1	0.22 µg/mL	–	0.12 µg/mL	–	–	–
Nc1cc(-n2cc(C(=O)O)c(=O)c3cc(F)c(N4CC[C@H](N)C4)nc32)c(F)cc1F	0.1 µg/mL	–	0.26 µg/mL	–	–	–
Cc1c(N2CC(N)C2)c(F)cc2c(=O)c(C(=O)O)cn(-c3cc(N)c(F)cc3F)c12	0.03 µg/mL	–	0.09 µg/mL	–	–	–
Nc1cc(-n2cc(C(=O)O)c(=O)c3cc(F)c(N4CC(N)C4)cc32)c(F)cc1F	0.12 µg/mL	–	0.49 µg/mL	–	–	–
CNC1CN(c2c(F)cc3c(=O)c(C(=O)O)cn(-c4cc(N)c(F)cc4F)c3c2Cl)C1	0.04 µg/mL	–	0.08 µg/mL	–	–	–
Nc1cc(-n2cc(C(=O)O)c(=O)c3cc(F)c(N4CC(N)C4)c(F)c32)c(F)cc1F	0.08 µg/mL	–	0.42 µg/mL	–	–	–
Nc1cc(-n2cc(C(=O)O)c(=O)c3cc(F)c(N4CC[C@H](N)C4)c(F)c32)c(F)cc1F	0.22 µg/mL	–	0.34 µg/mL	–	–	–
Nc1cc(-n2cc(C(=O)O)c(=O)c3cc(F)c(N4CC[C@H](N)C4)nc32)c(F)c(F)c1F	1.81 µg/mL	–	3.22 µg/mL	–	–	–
Nc1cc(-n2cc(C(=O)O)c(=O)c3cc(F)c(N4CC[C@H](N)C4)cc32)c(F)cc1F	0.14 µg/mL	–	0.22 µg/mL	–	–	–
Nc1cc(-n2cc(C(=O)O)c(=O)c3cc(F)c(N4CCNCC4)c(Cl)c32)c(F)cc1F	0.52 µg/mL	–	1.61 µg/mL	–	–	–
Nc1ccc(F)c(-n2cc(C(=O)O)c(=O)c3cc(F)c(N4CC[C@H](N)C4)nc32)c1	0.86 µg/mL	–	1.99 µg/mL	–	–	–
CC1(N)CN(c2c(F)cc3c(=O)c(C(=O)O)cn(-c4cc(N)c(F)cc4F)c3c2Cl)C1	0.06 µg/mL	–	0.1 µg/mL	–	–	–
Nc1cc(-n2cc(C(=O)O)c(=O)c3cc(F)c(N4CCNCC4)cc32)c(F)cc1F	0.15 µg/mL	–	1.05 µg/mL	–	–	–
Nc1cc(-n2cc(C(=O)O)c(=O)c3cc(F)c(N4CC(N)C4)nc32)c(F)cc1F	0.15 µg/mL	–	0.65 µg/mL	–	–	–
CCNC1CN(c2c(F)cc3c(=O)c(C(=O)O)cn(-c4cc(N)c(F)cc4F)c3c2Cl)C1	0.08 µg/mL	–	0.12 µg/mL	–	–	–
Nc1cc(-n2cc(C(=O)O)c(=O)c3cc(F)c(N4CC(N)C4)c(Cl)c32)c(F)cc1F	0.03 µg/mL	1 µg/mL (≈ 2.28 µM)	0.07 µg/mL	1 µg/mL (≈ 2.28 µM)	1 µg/mL (≈ 2.28 µM)	0.008 µg/mL (≈ 0.0182 µM)
Nc1cc(-n2cc(C(=O)O)c(=O)c3cc(F)c(N4CC(N)C4)c(Br)c32)c(F)cc1F	0.04 µg/mL	–	0.07 µg/mL	–	–	–
Nc1cc(-n2cc(C(=O)O)c(=O)c3cc(F)c(N4CCNCC4)nc32)c(F)cc1F	1.72 µg/mL	–	5.81 µg/mL	–	–	–
Nc1cc(-n2cc(C(=O)O)c(=O)c3cc(F)c(N4CCNCC4)c(F)c32)c(F)cc1F	0.39 µg/mL	–	2.6 µg/mL	–	–	–
Nc1cc(-n2cc(C(=O)O)c(=O)c3cc(F)c(N4CC[C@H](N)C4)c(Cl)c32)c(F)cc1F	1.21 µg/mL	–	1.16 µg/mL	–	–	–
O=C(O)c1cn(C2CC2)c2cc(N3CCNCC3)c(F)cc2c1=O [CIPROFLOXACIN]	0.04 µg/mL	128 µg/mL (≈ 386 µM)	0.99 µg/mL	128 µg/mL (≈ 386 µM)	–	1 µg/mL (≈ 3.02 µM)
NC1CCN(c2nc3c(cc2F)c(=O)c(C(=O)O)cn3-c2ccc(F)cc2F)C1 (configuration not stated) [TOSUFLOXACIN]	0.12 µg/mL	–	0.44 µg/mL	–	–	–
N[C@@H]1[C@H]2CN(c3nc4c(cc3F)c(=O)c(C(=O)O)cn4-c3ccc(F)cc3F)C[C@@H]12 [TROVAFLOXACIN]	0.3 µg/mL	128 µg/mL (≈ 307 µM)	0.29 µg/mL	> 128 µg/mL	16 µg/mL (≈ 38.4 µM)	0.25 µg/mL (≈ 0.6 µM)
